Laboratory results reported in ChEMBL document CHEMBL1149534, “3-Arylamino-2H-1,2,4-benzothiadiazin-5-ol 1,1-dioxides as novel and selective CXCR2 antagonists” (Bioorg Med Chem Lett, 2007).
Values after ≈ are worked out from the molar mass of the structure shown.

Tests used:
[1] = biological target: T1, C-X-C chemokine receptor type 2 (Homo sapiens, UniProt P25025); test: Displacement of human recombinant [125I]IL8 from CXCR2 receptor expressed in CHO cells; assay type: cell-based
T1 sequence (P25025 whole entry): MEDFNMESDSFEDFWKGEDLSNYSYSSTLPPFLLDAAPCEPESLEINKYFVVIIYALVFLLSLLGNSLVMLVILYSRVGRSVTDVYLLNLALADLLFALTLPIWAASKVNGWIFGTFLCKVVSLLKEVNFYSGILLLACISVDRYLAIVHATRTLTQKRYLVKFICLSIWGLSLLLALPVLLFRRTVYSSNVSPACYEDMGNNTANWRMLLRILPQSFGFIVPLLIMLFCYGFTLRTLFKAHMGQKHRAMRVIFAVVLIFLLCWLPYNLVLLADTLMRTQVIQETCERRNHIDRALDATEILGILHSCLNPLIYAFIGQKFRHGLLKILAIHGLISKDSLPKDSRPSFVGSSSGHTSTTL
Method in brief: (§1)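 Membranes from CHO cells expressing CXCR1 or CXCR2, with ~0.25 nM human recombinant [125I]-IL-8 as radioligand, run in 96-well format. Values are the mean of three individual experiments.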

[2] = biological target: Interleukin-8 receptors, CXCR1/CXCR2 (Homo sapiens) (UniProt P25025+P25024); test: Ratio of IC50 for CXCR2 receptor to IC50 CXCR1 receptor; assay type: protein assay
Method in brief: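 Selectivity ratio from radioligand-binding IC50s at CXCR2 and CXCR1, using CHO-cell membranes expressing each receptor. Binding results are the mean of three individual experiments.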

[3] = biological target: T1, C-X-C chemokine receptor type 2; test: Antagonist activity at CXCR2 receptor expressed in CHOK1 cells assessed as human IL8-induced calcium mobilization by FLIPR; assay type: functional, cell-based, CHO-K1
Method in brief: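 Cells grown 24 h, loaded with Fluo-4 AM calcium dye, then exposed to compound at […] for 10 min at 37 °C. Ca2+ mobilization read on FLIPR as percent of maximal IL-8 response. IC50 taken as concentration giving 50% inhibition of the maximal IL-8 response.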

[4] = biological target: T2, C-X-C chemokine receptor type 1 (Homo sapiens, UniProt P25024); test: Displacement of human recombinant [125I]IL8 from CXCR1 receptor expressed in CHO cells; assay type: cell-based; method in brief: as §1
T2 sequence (P25024 whole entry): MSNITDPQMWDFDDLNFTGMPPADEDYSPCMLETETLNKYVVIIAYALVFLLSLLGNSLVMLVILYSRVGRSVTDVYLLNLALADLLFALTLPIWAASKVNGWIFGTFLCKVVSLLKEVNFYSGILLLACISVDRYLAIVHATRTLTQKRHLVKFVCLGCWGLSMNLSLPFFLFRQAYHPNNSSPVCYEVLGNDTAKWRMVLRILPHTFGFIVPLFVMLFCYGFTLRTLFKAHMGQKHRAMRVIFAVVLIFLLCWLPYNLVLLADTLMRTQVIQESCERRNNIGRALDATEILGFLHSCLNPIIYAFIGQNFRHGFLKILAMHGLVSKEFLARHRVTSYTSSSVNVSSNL

[5] = Solubility in phosphate buffer at pH 7.4; assay type: physicochemical
Method in brief: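 Aqueous solubility measured in 0.05 M phosphate buffer, pH 7.4, containing 2% DMSO. High-throughput HPLC-based read-out.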

[6] = Half life in rat at 1.6 mg/kg, iv and 3.2 mg/kg, po; assay type: ADME, organism-based; details: in vivo
[7] = Bioavailability in rat at 3.2 mg/kg, po; assay type: ADME, organism-based; details: in vivo
Cytochrome P450 3A4 = Cytochrome P450 3A4 (Homo sapiens, UniProt P08684); test: Inhibition of human CYP3A4; assay type: ADME
[8] = Clearance in rat at 1.6 mg/kg, iv and […] mg/kg, po; assay type: ADME, organism-based; details: in vivo
Cytochrome P450 1A2 = Cytochrome P450 1A2 (Homo sapiens, UniProt P05177); test: Inhibition of human CYP1A2; assay type: ADME
[9] = Volume of distribution at steady state in rat at 1.6 mg/kg, iv and 3.2 mg/kg, po; assay type: ADME, organism-based; details: in vivo, read-out: Vdss
Cytochrome P450 2C9 = Cytochrome P450 2C9 (Homo sapiens, UniProt P11712); test: Inhibition of human CYP2C9
Cytochrome P450 2D6 = Cytochrome P450 2D6 (Homo sapiens, UniProt P10635); test: Inhibition of human CYP2D6; assay type: ADME
Cytochrome P450 2D6, sequence (P10635 whole entry): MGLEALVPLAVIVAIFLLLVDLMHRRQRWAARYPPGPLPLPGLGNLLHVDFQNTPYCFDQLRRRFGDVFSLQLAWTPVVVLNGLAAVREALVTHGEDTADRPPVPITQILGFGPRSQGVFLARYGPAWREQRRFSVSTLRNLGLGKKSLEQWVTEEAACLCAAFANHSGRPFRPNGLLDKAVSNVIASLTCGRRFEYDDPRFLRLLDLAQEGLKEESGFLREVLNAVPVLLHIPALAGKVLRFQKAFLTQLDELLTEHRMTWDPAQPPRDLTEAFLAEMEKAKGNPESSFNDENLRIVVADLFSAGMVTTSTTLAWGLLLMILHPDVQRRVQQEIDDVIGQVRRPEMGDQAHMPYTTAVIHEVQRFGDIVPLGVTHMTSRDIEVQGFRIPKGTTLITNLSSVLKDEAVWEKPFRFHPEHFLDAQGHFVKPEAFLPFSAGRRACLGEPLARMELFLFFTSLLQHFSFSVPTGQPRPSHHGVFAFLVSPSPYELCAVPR

Cytochrome P450 2C9, sequence (P11712 whole entry): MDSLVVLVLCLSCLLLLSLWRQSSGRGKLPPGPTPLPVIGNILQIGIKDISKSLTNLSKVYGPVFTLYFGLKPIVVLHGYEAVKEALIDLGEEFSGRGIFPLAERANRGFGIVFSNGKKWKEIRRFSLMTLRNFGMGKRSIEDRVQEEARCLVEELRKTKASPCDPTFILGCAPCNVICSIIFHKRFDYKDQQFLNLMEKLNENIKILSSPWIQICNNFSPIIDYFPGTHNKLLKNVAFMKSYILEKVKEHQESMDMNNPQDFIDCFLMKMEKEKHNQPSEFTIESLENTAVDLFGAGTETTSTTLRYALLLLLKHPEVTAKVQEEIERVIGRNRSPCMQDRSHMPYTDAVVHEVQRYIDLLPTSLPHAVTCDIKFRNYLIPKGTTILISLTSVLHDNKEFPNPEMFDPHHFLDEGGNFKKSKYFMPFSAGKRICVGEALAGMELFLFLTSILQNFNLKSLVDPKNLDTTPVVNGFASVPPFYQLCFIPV
Cytochrome P450 3A4, sequence (P08684 whole entry): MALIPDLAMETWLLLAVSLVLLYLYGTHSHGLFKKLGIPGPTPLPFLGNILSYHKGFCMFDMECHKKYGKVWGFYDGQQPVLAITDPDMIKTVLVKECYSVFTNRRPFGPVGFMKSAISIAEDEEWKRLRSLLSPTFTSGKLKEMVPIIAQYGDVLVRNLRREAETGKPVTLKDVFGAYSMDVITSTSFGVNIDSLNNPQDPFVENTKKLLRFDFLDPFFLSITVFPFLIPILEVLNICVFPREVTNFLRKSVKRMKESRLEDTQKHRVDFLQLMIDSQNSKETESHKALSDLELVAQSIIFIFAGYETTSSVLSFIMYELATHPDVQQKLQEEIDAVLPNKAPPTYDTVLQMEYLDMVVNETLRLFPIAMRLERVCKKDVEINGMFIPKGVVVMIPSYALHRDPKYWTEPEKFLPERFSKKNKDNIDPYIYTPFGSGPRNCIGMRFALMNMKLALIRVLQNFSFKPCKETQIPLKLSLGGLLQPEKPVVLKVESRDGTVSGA
Cytochrome P450 1A2, sequence (P05177 whole entry): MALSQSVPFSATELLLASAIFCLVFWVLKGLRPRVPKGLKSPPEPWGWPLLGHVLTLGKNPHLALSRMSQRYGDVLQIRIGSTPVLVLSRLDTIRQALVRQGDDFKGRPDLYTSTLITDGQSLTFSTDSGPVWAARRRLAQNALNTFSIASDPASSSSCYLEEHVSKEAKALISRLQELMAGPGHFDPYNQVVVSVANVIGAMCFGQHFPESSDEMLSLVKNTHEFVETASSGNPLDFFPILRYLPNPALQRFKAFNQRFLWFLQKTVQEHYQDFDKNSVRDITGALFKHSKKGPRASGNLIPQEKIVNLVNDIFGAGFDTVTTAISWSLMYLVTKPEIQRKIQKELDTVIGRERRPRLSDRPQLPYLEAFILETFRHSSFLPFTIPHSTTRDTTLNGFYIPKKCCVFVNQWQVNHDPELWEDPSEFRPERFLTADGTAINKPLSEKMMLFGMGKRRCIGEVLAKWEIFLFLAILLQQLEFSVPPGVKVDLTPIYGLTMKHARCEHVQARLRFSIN

O=S1(=O)NC(Nc2c(F)cccc2Br)=Nc2c(O)cc(Cl)cc21
IC50 [1]: 1.6 µM

COc1ccccc1NC1=Nc2c(O)cc(Cl)cc2S(=O)(=O)N1
IC50 [1]: 0.25 µM

O=S1(=O)NC(Nc2ccccc2OC(F)(F)F)=Nc2c(O)cc(Cl)cc21
IC50 [1]: 0.93 µM

O=S1(=O)N=C(Nc2ccccc2Cl)Nc2c(O)cccc21
IC50 [1]: 5.2 µM

O=S1(=O)NC(Nc2ccccc2Br)=Nc2c(O)cc(F)cc21
IC50 [1]: 0.36 µM

O=[N+]([O-])c1cc(O)c2c(c1)S(=O)(=O)N=C(Nc1ccccc1Br)N2
Ratio IC50 [2]: < 100 | IC50 [1]: 0.026 µM | IC50 [3]: 0.6 µM | IC50 [4]: 3.2 µM | solubility [5]: 233 µM (≈ 96.3 µg/mL)

O=S1(=O)NC(Nc2cccc(F)c2Cl)=Nc2c(O)cc(Cl)cc21
IC50 [1]: 0.064 µM | IC50 [3]: 0.46 µM | IC50 [4]: 13 µM | solubility [5]: 160 µM (≈ 60.2 µg/mL)

O=S1(=O)N=C(Nc2ccccc2Br)Nc2c(O)ccc(Cl)c21
IC50 [1]: 0.48 µM

O=[N+]([O-])c1cc(O)c2c(c1)S(=O)(=O)N=C(Nc1ccccc1Cl)N2
Ratio IC50 [2]: < 100 | half-life [6]: 2 h | bioavailability [7]: 5% | IC50 (Cytochrome P450 3A4): > 25 µM | clearance [8]: 1.38 L/h/kg | IC50 (Cytochrome P450 1A2): > 25 µM | Vd [9]: 0.53 L/kg | IC50 (Cytochrome P450 2C9): 0.6 µM | IC50 (Cytochrome P450 2D6): > 25 µM | IC50 [1]: 0.081 µM | IC50 [3]: 1.1 µM | IC50 [4]: 12 µM | solubility [5]: 188 µM (≈ 69.3 µg/mL)

Cc1cc(O)c2c(c1)S(=O)(=O)N=C(Nc1ccccc1Br)N2
IC50 [1]: 0.28 µM

O=S1(=O)N=C(NC2CCCC2)Nc2c(O)cc(Cl)cc21
IC50 [1]: 20 µM

O=S1(=O)NC(NCc2ccccc2)=Nc2c(O)cc(Cl)cc21
IC50 [1]: 8 µM

O=S1(=O)NC(Nc2ccc(Br)cc2)=Nc2c(O)cc(Cl)cc21
IC50 [1]: 5.1 µM

O=S1(=O)N=C(Nc2ccc(F)cc2Br)Nc2c(O)cc(Cl)cc21
IC50 [1]: 0.12 µM

O=S1(=O)NC(Nc2ccccc2C(F)(F)F)=Nc2c(O)cc(Cl)cc21
IC50 [1]: 0.83 µM

O=S1(=O)N=C(Nc2ccccc2F)Nc2c(O)cc(Cl)cc21
IC50 [1]: 0.74 µM

O=S1(=O)N=C(Nc2cccc(Br)c2)Nc2c(O)cc(Cl)cc21
IC50 [1]: 6.1 µM
